Source: PubChem BioAssay
A selection: hits, their analogues and other compounds. The true share with any hit is near 1.4%.
Yeast superoxide – reduction of superoxide in aged yeast, primary screen, HTS; S. cerevisiae aged cells, superoxide DHE fluorescence; active compounds read low; 330,000 compounds, 0.18% hits; AID 2690, 2010; superoxide response (% of plate mean), % at 10 µM;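 active = superoxide response under a set limit, about three screen SD below normal, cut at about 65% in these data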;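 note: yeast aged for seven days with compound at 30 °C before DHE staining; 100% = average MFI of all compound-treated wells on the plate with controls excluded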
HDAC3 inhib – HDAC3 deacetylase inhibitors, primary screen, biochemical, fluorescence, cell-free homogeneous; 320,000 compounds, 0.15% hits; AID 2718, 2010; inhibition, % at 8.3 µM; recombinant HDAC3, fluorogenic peptide/trypsin coupled; in the data active = inhibition above about 26%, passing the limit was not always enough; inconclusive = no clear call, values can overlap the other calls
Target sequence (O15379 whole entry, looked up): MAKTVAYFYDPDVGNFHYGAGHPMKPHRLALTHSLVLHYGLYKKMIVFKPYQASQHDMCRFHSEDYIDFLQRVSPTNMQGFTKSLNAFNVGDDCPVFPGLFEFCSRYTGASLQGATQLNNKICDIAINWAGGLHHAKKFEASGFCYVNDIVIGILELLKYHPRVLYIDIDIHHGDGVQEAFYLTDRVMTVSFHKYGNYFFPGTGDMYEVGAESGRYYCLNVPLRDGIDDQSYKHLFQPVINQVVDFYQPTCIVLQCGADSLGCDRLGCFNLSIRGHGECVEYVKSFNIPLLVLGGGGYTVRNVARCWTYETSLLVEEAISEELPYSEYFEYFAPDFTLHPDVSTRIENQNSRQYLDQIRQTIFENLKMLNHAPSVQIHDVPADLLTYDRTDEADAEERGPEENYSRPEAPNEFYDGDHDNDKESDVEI
Efflux pump inh – inhibitors of Candida efflux pumps in yeast, primary screen, S. cerevisiae, Nile Red, multiplex. S. cerevisiae Candida pump triplex. 330,000 compounds, 0.44% hits. inhibition, % at 10 µM;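 active = plate passing quality check with inhibition over a set limit, or well fluorescence over plate mean plus 4 SD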;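 note: Nile Red retained in pooled yeast measured as flow cytometry median fluorescence; 0% = buffer negative control and 100% = Enniatin B positive control; higher means more Nile Red kept so more efflux inhibition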
Tb MetRS inh – T. brucei MetRS inhibitors, primary screen, biochemical, luminescence | methionyl-tRNA synthetase (Trypanosoma brucei brucei) | purified T. brucei MetRS, ATP depletion, Kinase-Glo luminescence | inhibition, % at 11.9 µM | 360,000 compounds, 0.4% hits | AID 624268, 2012;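 active = inhibition above a per-plate cutoff of the control wells' mean inhibition plus 3 SD, cut at about 5.5% in these data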;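 note: 0% = DMSO wells median and 100% = median of wells with control inhibitor compound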
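assay system = parasite MetRS enzyme | timing = 15 min preincubation, 2 h reaction, all 25 °C | evaluation = percent inhibition relative to median high and low control wells | medium = HEPES buffer containing pyrophosphatase, BSA, spermine, DTT | compound = single dose, 11.9 µM final nominal, 0.9% final DMSO | detection = Kinase-Glo luminescence, ATP depletion format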
IDE act – human IDE activators in live cells, primary screen, fluorescence polarization, HEK cells, FAbeta-B substrate; activation, % at 5.96 µM; Insulin-degrading enzyme (Homo sapiens), P14735; 340,000 compounds, 0.073% hits; AID 493087, 2011; FAbeta-B cleavage; 0% vehicle, 100% cell-free pure enzyme wells;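 active = activation above the mean of all tested compounds plus 3 SD, set per screening campaign, cut at about 17% in these data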
IDE cell inh – human IDE inhibitors in live cells, primary screen, fluorescence polarization, HEK cells, FAbetaB substrate; Insulin-degrading enzyme (Homo sapiens), P14735; FAbetaB cleavage; inhibition, % at 5.59 µM; 320,000 compounds, 0.41% hits; AID 434962, 2010;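 active = percent inhibition above the average of all tested compounds plus 3 SD, set per screening campaign, cut at about 16% in these data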;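 note: IDE supplied by intact live HEK cells; FP after avidin binding of uncleaved biotin substrate so inhibition keeps polarization high; 0% = DMSO wells and 100% = 60 µM reference IDE inhibitor Ii1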
IDE inh confirm – human IDE inhibitors in live cells, confirmation, fluorescence polarization, HEK cells, FAbetaB substrate | shares compounds with IDE cell inh | FAbetaB cleavage | inhibition, % at 5.59 µM | 1,200 compounds, 51% hits;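 active = mean inhibition across triplicate wells above the cutoff set by the earlier primary insulin-degrading enzyme screen, cut at about 16% in these data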;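 note: 0% = DMSO wells and 100% = 60 µM reference IDE inhibitor Ii1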
HEK293 tox – cytotoxicity in HEK cells, cytotoxicity control for IDE inhibitor project, cell-based, luminescence; shares compounds with IDE cell inh; HEK293 cytotoxicity, ATP luminescence; inhibition, % at 5.59 µM; 1,200 compounds, 28% hits; in the data active = inhibition above about 22%;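 note: 0% = vehicle wells and 100% = reference cytotoxic drug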
FP fluor counter – fluorescent or optically active artefacts, dose response, artefact control for IDE inhibitor project, biochemical, fluorescence polarization; shares compounds with IDE cell inh; IC50, µM; 30 tested, under 10 active; AID 588718, 2011; FP counterscreen for fluorescent artifacts, IDE probe project; call rule not given here
Active calls of the source: *; ? = inconclusive; / = no result shown.

SMILES	Yeast superoxide	HDAC3 inhib	Efflux pump inh	Tb MetRS inh	IDE act	IDE cell inh	IDE inh confirm	HEK293 tox	others
COc1ccc2[nH]c(=O)c(CN(C(=O)NC3CCCCC3)C3CCCC3)cc2c1	96.7	-5.6	-0.1	-0.2	-1.6	3.6	/	/
CC(=O)C[C@H](O)CC(=O)[C@H]1OC(=O)[C@@H](C)CCCCc2ccccc21	90.6	-7.9	-0.1	-0.3	3.5	-1.4	/	/
CCN1/C(=C\C=C(C(C)=O)C(C)=O)Sc2ccccc21	98.7	?	0.0	0.8	-52.5	35.4*	49.7*	8.9
CN1CCN(C2=C(Cl)C(=O)C(c3cnc(N4CCCCC4)s3)=C(Cl)C2=O)CC1	103.9	17.1	0.2	-0.1	2.7	22.6*	-3.2	119.4*
Cc1nc(N/C(N)=N/S(=O)(=O)c2ccc([N+](=O)[O-])cc2)nc2ccccc12	121.4	3.3	0.0	0.0	-3.1	22.3*	8.5	3.7
COc1cc(NC(=O)CSc2nc3[nH]c(=O)cc(O)c3s2)cc(OC)c1OC	79.6	4.0	-0.3	-0.3	-2.3	6.9	/	/
CC(OC(=O)/C(C#N)=C/c1ccc(N(C)C)cc1)C(=O)N(C)c1ccccc1 (stereo unspecified)	102.8	14.9	0.0	-0.2	-26.3	16.2*	31.1*	12.1
COc1c(/C=N/NC(N)=S)c(C)nn1-c1ccccc1	88.3	1.7	-0.2	-0.6	-9.6	21.8*	3.1	10.5
CCN(CC(=O)NC1CCS(=O)(=O)C1)C(=O)c1cc(OC)c(OC)c(OC)c1 (stereo unspecified)	91.0	-1.7	-0.1	-0.2	5.4	-1.9	/	/
N#C/C(=C\c1ccc(N2CCOCC2)o1)C(=O)NCC1CCCO1 (stereo unspecified)	118.1	12.5	-0.1	-0.3	-25.7	16.6*	22.5*	12.1
Nc1ccc(-c2c3ccc(=O)cc-3oc3cc(O)ccc23)c(C(=O)O)c1	179.9	?	0.4	-0.1	-12.8	49.2*	28.4*	3.6
COCn1c(-c2cccc(Br)c2)nc2ccccc21	102.1	1.1	0.1	0.0	-14.2	16.7*	-0.2	19.1
O=C(O)CN1C(=O)/C(=C\c2cn(CC(=O)N3CCOCC3)c3ccccc23)SC1=S	94.9	17.9	-0.1	-0.4	-108.4	67.0*	114.2*	9.0
O=C(NCc1nnnn1-c1ccc(F)cc1)c1ccc(S(=O)(=O)N2CCOCC2)cc1	/	/	/	-0.2	/	/	/	/
CCCCn1c(NC(=S)Nc2ccccc2)nc2ccccc21	100.5	9.9	-0.1	-0.3	-12.4	30.6*	12.4	12.0
Cc1noc(C)c1-c1csc(N2CCC(C(N)=O)CC2)n1	122.5	-0.6	-0.3	-0.3	2.3	1.8	/	/
CCOC(=O)[C@]12CCC=C1N(CCC1=CCCCC1)C(=O)[C@H](CC(=O)NCc1cccc3ccccc13)C2	/	/	/	-0.1	/	/	/	/
C=CCn1c(O)c(N=NC(=S)Nc2cccc(OC)c2)c2ccccc21	90.5	4.4	-0.2	-0.7	-5.9	18.7*	7.2	81.7*
COc1cccc(C=C(C(C)=O)C(=O)c2ccccc2)c1	/	/	/	-0.8	/	/	/	/
COc1ccc(OC)c(C(Nc2ccccc2)P(=O)(OC(C)C)OC(C)C)c1 (stereo unspecified)	102.8	4.9	0.1	-0.8	/	-1.3	/	/
O=C(C1=C[C@H](c2ccccc2)C[C@H](OCCCCO)O1)N1CCN(Cc2ccc3c(c2)OCO3)CC1	95.6	-3.4	0.0	-0.2	6.2	6.7	/	/
COc1cc(/C=C/C(=O)C2C(=O)C=C(C)OC2=O)cc(OC)c1O (stereo unspecified)	75.3	5.5	-0.1	-0.2	-12.1	24.0*	35.2*	12.9
C=CCn1c(O)c(N=NC(=S)Nc2ccc(OC)cc2)c2ccccc21	107.3	-2.8	-0.3	-1.1	4.2	16.8*	-1.1	56.6*
CCN1/C(=C\C(=S)Nc2ccccc2)Sc2ccccc21	92.5	0.3	-0.1	0.3	-4.6	21.2*	1.8	13.0
CC(Nc1nc(-c2ccccc2O)nc2ccccc12)c1ccccc1 (stereo unspecified)	105.5	7.6	0.0	-0.2	2.4	-0.3	/	/
SMILES	Yeast superoxide	HDAC3 inhib	Efflux pump inh	Tb MetRS inh	IDE act	IDE cell inh	IDE inh confirm	HEK293 tox	others
O=C(CC12CC3CC(CC(C3)C1)C2)NC1CC1	92.4	-2.8	0.0	-0.3	11.2	-0.3	/	/
COc1ccc(-c2cc(C(=O)NCCN3CCOCC3)c3ccccc3n2)cc1OC	97.0	4.4	0.1	-0.5	-1.2	2.3	/	/
CCCC[n+]1ccn(-c2nc3c([N+](=O)[O-])cccc3n2C)c1	99.9	6.8	0.1	-0.9	1.2	/	/	/
COc1ccc(/C=C/C(=O)C2C(=O)C=C(C)OC2=O)cc1O (stereo unspecified)	85.8	2.7	0.0	-1.4	-11.9	28.1*	8.7	19.8
O=c1c2ccccc2oc2c1oc1ccccc12	92.5	/	-0.3	-0.4	1.6	/	/	/
COc1ccc(OC(=O)c2ccc(OC)c(S(=O)(=O)N3CCOCC3)c2)cc1	91.3	2.1	0.0	0.2	0.5	/	/	/
CCN=C1S/C(=C\c2ccc(N3CCOCC3)cc2C)C(=O)N1CC	114.0	?	-0.1	-0.8	5.4	-1.2	/	/
COC(=O)c1c(-c2ccc(N(C)C)cc2)oc2c1C(OC)CCC2 (stereo unspecified)	/	/	/	-0.6	/	/	/	/
COc1cccc(NC(=O)N2CCN(c3nc(-c4cccc(OC)c4)cs3)CC2)c1	111.7	5.7	-0.1	-0.2	-28.2	19.0*	10.5	29.7*
Cc1c(CCC(=O)NCCCn2ccnc2)c(=O)oc2cc3oc4c(c3cc12)CCCC4	133.5	-9.5	0.5	-2.9	-49.9	56.4*	33.4*	21.7	FP fluor counter=>54.7
Nc1cc(=O)[nH]c(SCC(=O)Nc2ccc(N3CCCCC3)cc2)n1	90.0	-2.5	0.2	0.4	2.6	2.2	/	/
COc1ccc(S(=O)(=O)N2CCC(C(=O)NCCC(=O)NC3CC3)CC2)cc1	114.6	1.0	-0.1	-0.2	3.6	0.3	/	/
COc1cc2cc(C(=O)N/N=C/c3ccccc3Cl)[nH]c2cc1OC	94.0	2.6	-0.1	-1.1	-12.3	17.2*	4.5	16.9
